Laboratory results as given in paper PMC6522656 (Heliyon, 2019).

How the values were obtained:
[1] = tested on: mouse fibroblast (NIH/3T3); assay: MTT cytotoxicity assay, NIH/3T3; format: cell-based; conditions: NIH3T3, 72 h, read-out: IC50 3T3 Normal
Summary of the method: (§1)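 Cells grown as monolayers in DMEM with 4.5 g glucose, 10% FBS and 1% penicillin/streptomycin. Seeded cells exposed for 72 h to several concentrations of test compound (0.1–100 μM), then given MTT for 4 h. Formazan dissolved in DMSO; absorbance read at 570 nm. IC50 taken as the mean of three independent experiments in triplicate; 100 μM cut-off.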

HEK293/pcDNA3.1 = assay: MTT cytotoxicity assay, HEK293/pcDNA3.1; format: cell-based, human; conditions: for IC50: Homo sapiens, HEK293, 72 h, read-out: IC50 HEK293/pcDNA.3.1 Normal; for significant cytotoxicity in human embryonic kidney cells: at a concentration of less than 50 μM
Summary of the method: as §1

HT-29 cancer cells = assay: MTT cytotoxicity assay, HT-29; format: cell-based; conditions: Homo sapiens, HT-29, 72 h, read-out: IC50 HT-29 Colon
Summary of the method: as §1

DU-145 cells = assay: MTT cytotoxicity assay, DU-145; format: cell-based; conditions: Homo sapiens, DU-145, 72 h, read-out: IC50 DU-145 Prostate
Summary of the method: as §1

HCT-116 = assay: MTT cytotoxicity assay, HCT-116; format: cell-based; conditions: Homo sapiens, HCT-116, 72 h, read-out: IC50 HCT-116 Colon
Summary of the method: as §1

A2780 cells [2] = assay: Nuclear condensation-based apoptosis assay; format: cell-based; conditions: 5, 10, or 20 μM at 24 and 48 h
A2780 cells [3] = assay: Colony formation assay; format: cell-based; conditions: 10 or 20 μM, incubated 24 hrs, colonies over 2 weeks
Summary of the method: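 A2780 cells exposed to vehicle (0 μM) or test compound (10 or 20 μM) for 24 h, then reseeded at very low density in six-well plates and grown 2 weeks. Colonies fixed, stained and counted under a microscope; colony formation rate calculated. Repeated independently in triplicate.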

A2780 cells [4] = assay: Annexin V based apoptosis assay; format: cell-based; conditions: 24 h; for Q1 (flow cytometry quadrant): control Q1 94.1%; for Q2 (flow cytometry quadrant, apoptosis): control Q2 5.87 %

**Q.** What does the source list for `O=C1Nc2ccccc2C1=Cc1cc2ccccc2nc1Cl` [LM01, 3-((2-chloroquinolin-3-yl)methylene)indolin-2-one]?
**A.** IC50 [1]: > 100 µM; IC50 (HEK293/pcDNA3.1): 64.5 µM; IC50 (HT-29 cancer cells): > 100 µM; IC50 (DU-145 cells): 77.5 µM; IC50 (HCT-116): > 100 µM

**Q.** Which results are given for `Cc1ccc2nc(Cl)c(C=C3C(=O)Nc4ccccc43)cc2c1` [LM02, 3-((2-chloro-6-methylquinolin-3-yl)methylene)indolin-2-one]?
**A.** IC50 [1]: > 100 µM; IC50 (HEK293/pcDNA3.1): 73.4 µM; IC50 (HT-29 cancer cells): > 100 µM; IC50 (DU-145 cells): > 100 µM; IC50 (HCT-116): 52.1 µM

**Q.** Which IC50 [1] does the source give for `Cc1cc2cc(C=C3C(=O)Nc4ccccc43)c(Cl)nc2cc1C` [LM03, 3-((2-chloro-6,7-dimethylquinolin-3-yl)methylene)indolin-2-one] here?
**A.** > 100 µM

**Q.** And the IC50 (HEK293/pcDNA3.1)?
**A.** 97.4 µM

**Q.** What about the IC50 (HT-29 cancer cells) of the same compound?
**A.** > 100 µM

**Q.** What about the IC50 (DU-145 cells) of the same compound?
**A.** > 100 µM

**Q.** What about the IC50 (HCT-116) of the same compound?
**A.** > 100 µM

**Q.** What does the source list for `COc1ccc2nc(Cl)c(C=C3C(=O)Nc4ccccc43)cc2c1` [LM04, 3-((2-chloro-6-methoxyquinolin-3-yl)methylene)indolin-2-one]?
**A.** IC50 [1]: > 100 µM; IC50 (HEK293/pcDNA3.1): 39.9 µM; significant cytotoxicity in human embryonic kidney cells (HEK293/pcDNA3.1): produced significant cytotoxicity; IC50 (HT-29 cancer cells): > 100 µM; IC50 (DU-145 cells): 47.2 µM; IC50 (HCT-116): 60.9 µM

**Q.** Which results are given for `COc1ccc2cc(C=C3C(=O)Nc4ccccc43)c(Cl)nc2c1` [LM05, 3-((2-chloro-7-methoxyquinolin-3-yl)methylene)indolin-2-one]?
**A.** IC50 [1]: > 100 µM; IC50 (HEK293/pcDNA3.1): > 100 µM; IC50 (HT-29 cancer cells): > 100 µM; IC50 (DU-145 cells): > 100 µM; IC50 (HCT-116): 56.2 µM

**Q.** With `COc1cc2cc(C=C3C(=O)Nc4ccccc43)c(Cl)nc2cc1OC` [LM06, 3-((2-chloro-6,7-dimethoxyquinolin-3-yl)methylene)indolin-2-one] as the compound, how does the IC50 [1] read?
**A.** > 100 µM

**Q.** And the IC50 (HEK293/pcDNA3.1)?
**A.** > 100 µM

**Q.** And the IC50 (HT-29 cancer cells)?
**A.** > 100 µM

**Q.** And the IC50 (DU-145 cells)?
**A.** > 100 µM

**Q.** What about the IC50 (HCT-116) of the same compound?
**A.** 75 µM

**Q.** Which IC50 [1] does the source give for `COc1cccc2cc(C=C3C(=O)Nc4ccccc43)c(Cl)nc12` [LM07, 3-((2-chloro-8-methoxyquinolin-3-yl)methylene)indolin-2-one] here?
**A.** > 100 µM

**Q.** And the IC50 (HEK293/pcDNA3.1)?
**A.** 80.8 µM

**Q.** And the IC50 (HT-29 cancer cells)?
**A.** > 100 µM

**Q.** What about the IC50 (DU-145 cells) of the same compound?
**A.** 11 µM

**Q.** What about the IC50 (HCT-116) of the same compound?
**A.** > 100 µM

**Q.** Which IC50 [1] does the source give for `O=C1Nc2ccccc2C1=Cc1cc2cc(Cl)ccc2nc1Cl` [LM08, 3-((2,6-dichloroquinolin-3-yl)methylene)indolin-2-one] here?
**A.** > 100 µM

**Q.** What about the IC50 (HEK293/pcDNA3.1) of the same compound?
**A.** 64.3 µM

**Q.** What about the IC50 (HT-29 cancer cells) of the same compound?
**A.** > 100 µM

**Q.** What about the “nuclear morphology of A2780 cells (DAPI staining)” value (A2780 cells [2]) of the same compound?
**A.** nuclear condensation

**Q.** What about the “colony formation of A2780 cells” value (A2780 cells [3]) of the same compound?
**A.** significantly inhibited

**Q.** What about the “Q1 (flow cytometry quadrant)” value (A2780 cells [4]; 10 μM) of the same compound?
**A.** 64.8%

**Q.** And the “Q2 (flow cytometry quadrant, apoptosis)” value (A2780 cells [4]; 10 μM)?
**A.** 34.6%

**Q.** And the “Q1 (flow cytometry quadrant)” value (A2780 cells [4]; 20 μM)?
**A.** 61.5%

**Q.** And the “Q2 (flow cytometry quadrant, apoptosis)” value (A2780 cells [4]; 20 μM)?
**A.** 36.9%

**Q.** And the IC50 (DU-145 cells)?
**A.** 91.2 µM

**Q.** And the IC50 (HCT-116)?
**A.** 77.8 µM

**Q.** What does the source list for `O=C1Nc2ccccc2C1=Cc1cc2ccc(Cl)cc2nc1Cl` [LM09, 3-((2,7-dichloroquinolin-3-yl)methylene)indolin-2-one]?
**A.** IC50 [1]: > 100 µM; IC50 (HEK293/pcDNA3.1): 63.2 µM; IC50 (HT-29 cancer cells): > 100 µM; IC50 (DU-145 cells): 54.9 µM; IC50 (HCT-116): 75.2 µM

**Q.** With `O=C1Nc2ccccc2C1=Cc1cc2cc(Br)ccc2nc1Cl` [LM10, 3-((6-bromo-2-chloroquinolin-3-yl)methylene)indolin-2-one] as the compound, how does the IC50 [1] read?
**A.** > 100 µM

**Q.** And the IC50 (HEK293/pcDNA3.1)?
**A.** 50.5 µM

**Q.** What about the “significant cytotoxicity in human embryonic kidney cells” value (HEK293/pcDNA3.1) of the same compound?
**A.** produced significant cytotoxicity

**Q.** And the IC50 (HT-29 cancer cells)?
**A.** > 100 µM

**Q.** What about the IC50 (DU-145 cells) of the same compound?
**A.** > 100 µM

**Q.** What about the IC50 (HCT-116) of the same compound?
**A.** 41.3 µM

**Q.** Which IC50 [1] does the source give for `O=C1Nc2ccccc2C1=Cc1cc2ccc3ccccc3c2nc1Cl` [LM11, 3-((2-chlorobenzo[h]quinolin-3-yl)methylene)indolin-2-one] here?
**A.** > 100 µM

**Q.** What about the IC50 (HEK293/pcDNA3.1) of the same compound?
**A.** 75.3 µM

**Q.** And the IC50 (HT-29 cancer cells)?
**A.** > 100 µM

**Q.** What about the IC50 (DU-145 cells) of the same compound?
**A.** 95.7 µM

**Q.** What about the IC50 (HCT-116) of the same compound?
**A.** > 100 µM
